Test results published in publication PMC6732210 (Journal of chemical information and modeling, 2017).
pKd: −log10 of the molar value. “Also recorded” adds a separate entry of the source. Like-named read-outs stand apart in the source and are kept apart here.

Legend:
TNFR1 [1] = molecular target: T1, TNFR1 (Homo sapiens, UniProt P19438); experiment: SPR-based binding assay, immobilized TNFR1; details: read-out: Kd for TNFR1, 4 to 256 μM, steady-state affinity model
T1 sequence (P19438 30-455): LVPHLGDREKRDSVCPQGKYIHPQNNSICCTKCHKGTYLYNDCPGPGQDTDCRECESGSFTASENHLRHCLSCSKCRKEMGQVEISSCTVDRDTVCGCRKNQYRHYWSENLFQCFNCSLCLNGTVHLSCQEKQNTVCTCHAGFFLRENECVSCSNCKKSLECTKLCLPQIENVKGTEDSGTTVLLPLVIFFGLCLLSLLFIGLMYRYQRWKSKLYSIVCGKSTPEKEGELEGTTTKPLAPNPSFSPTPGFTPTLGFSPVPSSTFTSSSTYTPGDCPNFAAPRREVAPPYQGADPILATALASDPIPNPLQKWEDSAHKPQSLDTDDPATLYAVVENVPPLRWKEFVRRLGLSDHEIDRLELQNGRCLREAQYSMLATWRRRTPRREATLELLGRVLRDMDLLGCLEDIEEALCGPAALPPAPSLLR
Method in brief: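 Human TNFR1 in 10 mM sodium acetate, pH 5.5, amine-coupled to a CM5 chip. Single-concentration screen at 50 μM in PBS with 5% DMSO, 120 s injection at 30 μL/min. For affinity, 4–256 μM in the same buffer was passed over reference and active channels at 30 μL/min, with 120 s association and 120 s dissociation. Kd from a steady-state affinity fit.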

L929 cells = experiment: TNF-α-induced L929 cytotoxicity; format: cell-based; details: 25–200 μM, 10 ng/mL TNF-α and 1 μg/mL actinomycin D, 18 h
Method in brief: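 L929 cells seeded at 2.0 × 10⁴ cells/well and cultured overnight. Test compound (25–200 μM) was premixed with 10 ng/mL TNF-α plus 1 μg/mL actinomycin D, then added for 18 h. Viability was read by microscopy and CCK-8 (OD 450 nm). %I = (OD AMD+TNF+compound − OD AMD+TNF)/(OD AMD − OD AMD+TNF) × 100. Three independent experiments in triplicate, mean ± SEM.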

TNF-α [2] = molecular target: TNF-α (Homo sapiens, UniProt P01375); experiment: SPR-based binding assay, immobilized TNF-α; details: read-out: Kd (μM) TNF-α, 2–128 μM, PBS with 5% DMSO
Method in brief: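 Human TNF-α at 50 μg/mL in 10 mM sodium acetate, pH 5.0, amine-coupled to a CM5 chip. Hits were screened at 50 μM in PBS running buffer with 5% DMSO. A 2–128 μM concentration series was injected for 120 s, with 120 s dissociation. Kd came from fitting the sensorgrams in evaluation software. Representative of three independent experiments.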

TNF-α [3] = details: read-out: Kd TNF-α; cited from earlier work
TNFR1 [4] = details: cited from earlier work

Chain of TNF-α (Homo sapiens, UniProt P01375) (P01375 77-233 limits assumed): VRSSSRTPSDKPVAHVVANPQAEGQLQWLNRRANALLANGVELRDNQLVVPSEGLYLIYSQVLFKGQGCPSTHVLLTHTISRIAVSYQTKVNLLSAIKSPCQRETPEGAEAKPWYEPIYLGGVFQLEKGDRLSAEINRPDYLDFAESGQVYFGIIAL

Compound	Inhibition of TNF-α-mediated cytotoxicity on L929 cells (in words) (L929 cells)	Kd (TNF-α [2])	also measured
O=C(NCc1ccc2c(c1)OCO2)C1CCCN(c2ncnc3nc[nH]c23)C1 (centres unmarked) [Compound R1]	dose-dependent inhibition; also recorded: activities similar to that of C87		pKd (TNFR1 [1]): 4.80
O=c1c(N=Nc2nc3ccccc3s2)c(-c2ccccc2)[nH]n1-c1ccc([N+](=O)[O-])cc1 [Compound T1]	dose-dependent inhibition; also recorded: activities similar to that of C87	11 µM	
O=C1Nc2c(S(=O)(=O)Nc3ccccc3)cc(S(=O)(=O)Nc3ccccc3)c3cccc1c23 [Compound T2]	no activity	58 µM	
O=C(O)CCC(=O)Nc1sc2c(c1C(=O)Nc1cccc3ccccc13)CCCC2 [Compound T4]	no activity	113 µM	
Cc1cc2occ(CN(C)CCN(C)Cc3cn(-c4cccc(C(F)(F)F)c4)c4ccccc34)c(=O)c2cc1C [SPD-304]			pKd (TNF-α [3]): 5.27
TNF-α			pKd (TNFR1 [4]; read-out: Kd for binding of TNF-α to TNFR1): 8.75
physcion-8-O-β-D-monoglucoside [reference compound]			pKd (TNFR1 [4]; read-out: Kd TNFR1): 6.42
